Assay results as given in ChEMBL document CHEMBL5696442, “Discovery of type II inhibitors of TGFβ-activated kinase 1 (TAK1) and mitogen-activated protein kinase kinase kinase kinase 2 (MAP4K2)” (J Med Chem, 2015).
Active and inactive are the calls of the source. The calls are words filed in the database; no cut-off is given here.

Key:
L929 = assay: Inhibition of TNF alpha induced IKKalpha/beta phosphorylation level in mouse L929 cells at 100 nM preincubated for 30 mins followed by TNF alpha stimulation and measured after 5 mins by Western blot analysis; type: functional, cell-based
Procedure, shortened: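 Mouse L929 cells were pretreated with compound at 100 nM for 30 min, then stimulated with TNFα for 5 min. Lysates were Western blotted for phospho-IKKα/β, with tubulin as loading control.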

[1] = target: T1, Mitogen-activated protein kinase kinase kinase kinase 2 (Homo sapiens) (UniProt Q12851); assay: Inhibition of MAP4K2 Lys1 labeling site in human A-375 cells at 0.5 uM by KiNativ Profiling analysis relative to control; type: cell-based
T1 sequence (whole entry): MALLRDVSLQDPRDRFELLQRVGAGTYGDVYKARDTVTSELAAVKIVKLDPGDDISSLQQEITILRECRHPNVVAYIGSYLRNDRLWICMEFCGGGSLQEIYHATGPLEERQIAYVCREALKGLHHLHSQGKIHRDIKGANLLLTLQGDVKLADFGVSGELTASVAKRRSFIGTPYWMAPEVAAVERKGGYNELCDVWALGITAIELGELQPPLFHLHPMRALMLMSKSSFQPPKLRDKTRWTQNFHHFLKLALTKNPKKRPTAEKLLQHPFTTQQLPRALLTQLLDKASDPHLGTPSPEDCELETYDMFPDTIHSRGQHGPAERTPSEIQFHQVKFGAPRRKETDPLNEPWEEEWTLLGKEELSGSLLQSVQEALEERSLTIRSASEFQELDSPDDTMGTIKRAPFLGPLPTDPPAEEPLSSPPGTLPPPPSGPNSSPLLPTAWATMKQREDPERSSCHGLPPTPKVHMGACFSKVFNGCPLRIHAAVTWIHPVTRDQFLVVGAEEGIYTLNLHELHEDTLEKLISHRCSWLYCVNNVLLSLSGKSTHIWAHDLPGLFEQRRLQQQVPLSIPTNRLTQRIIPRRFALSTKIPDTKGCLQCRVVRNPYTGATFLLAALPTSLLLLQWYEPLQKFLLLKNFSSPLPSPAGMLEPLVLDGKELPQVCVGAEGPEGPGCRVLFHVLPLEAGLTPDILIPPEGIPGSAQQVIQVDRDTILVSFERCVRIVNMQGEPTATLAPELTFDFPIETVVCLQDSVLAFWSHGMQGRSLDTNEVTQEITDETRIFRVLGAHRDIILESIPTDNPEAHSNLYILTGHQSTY

[2] = target: T2, Mitogen-activated protein kinase kinase kinase 7 (Homo sapiens, UniProt O43318); assay: Inhibition of TAK1 (unknown origin) Lys2 labeling site by KiNativ Profiling analysis
T2 sequence (O43318 whole entry): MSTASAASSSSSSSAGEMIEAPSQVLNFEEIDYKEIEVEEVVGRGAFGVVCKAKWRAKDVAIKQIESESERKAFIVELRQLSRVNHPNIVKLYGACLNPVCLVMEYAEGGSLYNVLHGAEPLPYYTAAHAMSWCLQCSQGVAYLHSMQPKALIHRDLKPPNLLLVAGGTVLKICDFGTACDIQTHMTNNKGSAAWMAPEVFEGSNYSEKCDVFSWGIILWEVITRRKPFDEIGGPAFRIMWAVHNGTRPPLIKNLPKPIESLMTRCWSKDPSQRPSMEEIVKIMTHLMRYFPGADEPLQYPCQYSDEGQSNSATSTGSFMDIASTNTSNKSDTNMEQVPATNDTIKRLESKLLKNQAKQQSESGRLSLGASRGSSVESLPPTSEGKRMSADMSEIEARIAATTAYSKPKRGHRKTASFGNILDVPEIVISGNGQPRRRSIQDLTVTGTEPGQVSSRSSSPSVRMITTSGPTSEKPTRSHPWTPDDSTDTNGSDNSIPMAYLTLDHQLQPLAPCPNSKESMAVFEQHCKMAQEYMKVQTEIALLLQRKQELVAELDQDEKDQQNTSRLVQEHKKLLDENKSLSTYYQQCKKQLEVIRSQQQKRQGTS

[3] = target: T3, Mitogen-activated protein kinase kinase kinase kinase 2 (Homo sapiens, UniProt Q12851); assay: Inhibition of MAP4K2 (unknown origin) Lys1 labeling site by KiNativ Profiling analysis
T3 sequence (Q12851 whole entry): T1 sequence (whole entry)

[4] = target: T4, Mitogen-activated protein kinase kinase kinase 7 (Homo sapiens) (UniProt O43318); assay: Inhibition of TAK1 Lys2 labeling site in human A-375 cells at 0.5 uM by KiNativ Profiling analysis relative to control; type: cell-based
T4 sequence (whole entry): T2 sequence (O43318 whole entry)

BaF3 [5] = assay: Antiproliferative activity against parental mouse BaF3 cells assessed reduction in cell viability measured after 48 hrs by Celltiter-glo assay; type: functional, cell-based; details: BaF3, 48 h
[6] = target: T5, Mitogen-activated protein kinase kinase kinase 20 (Homo sapiens, UniProt Q9NYL2); assay: Inhibition of ZAK (unknown origin) Lys1 labeling site by KiNativ Profiling analysis
Target sequence in this assay (Q9NYL2 whole entry): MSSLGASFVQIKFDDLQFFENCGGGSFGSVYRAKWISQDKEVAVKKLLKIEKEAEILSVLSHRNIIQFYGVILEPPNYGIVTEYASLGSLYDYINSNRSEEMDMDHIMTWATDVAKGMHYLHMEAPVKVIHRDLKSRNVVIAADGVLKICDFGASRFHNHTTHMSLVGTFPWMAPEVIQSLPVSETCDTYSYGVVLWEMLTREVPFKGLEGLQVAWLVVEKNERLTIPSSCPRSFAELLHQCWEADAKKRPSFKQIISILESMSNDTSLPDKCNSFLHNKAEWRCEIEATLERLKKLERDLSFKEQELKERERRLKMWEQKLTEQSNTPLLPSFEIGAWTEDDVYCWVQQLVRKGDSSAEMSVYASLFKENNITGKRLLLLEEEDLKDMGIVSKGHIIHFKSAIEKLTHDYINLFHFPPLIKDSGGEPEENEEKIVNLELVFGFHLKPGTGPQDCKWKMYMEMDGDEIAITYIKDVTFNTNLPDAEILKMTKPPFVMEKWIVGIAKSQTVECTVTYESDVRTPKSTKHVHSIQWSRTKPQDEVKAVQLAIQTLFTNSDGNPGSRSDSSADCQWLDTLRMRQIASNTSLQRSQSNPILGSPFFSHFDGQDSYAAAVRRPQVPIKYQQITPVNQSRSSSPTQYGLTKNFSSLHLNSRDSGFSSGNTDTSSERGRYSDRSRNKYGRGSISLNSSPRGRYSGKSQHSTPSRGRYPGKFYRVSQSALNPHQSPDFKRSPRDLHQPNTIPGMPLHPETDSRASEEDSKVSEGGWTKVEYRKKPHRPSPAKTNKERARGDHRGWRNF

BaF3 [7] = assay: Antiproliferative activity against parental mouse BaF3 cells harbouring Bcr/Abl assessed reduction in cell viability measured after 48 hrs by Celltiter-glo assay; type: functional, cell-based; details: BaF3, 48 h
Procedure, shortened: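 Cells were grown with serial dilutions of compound for 48 h, and viability was read by CellTiter-Glo. IC50 was derived from the dose–response curve. Parental Ba/F3 cells were grown in the presence of interleukin 3. The BCR-ABL line is BCR-ABL-dependent Ba/F3.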

[8] = target: T6, Mitogen-activated protein kinase 14 (Homo sapiens, UniProt Q16539); assay: Inhibition of p38 alpha in human Huh-7 cell lysate at 1 uM by KiNativ Profiling analysis relative to control; type: subcellular
T6 sequence (Q16539 whole entry): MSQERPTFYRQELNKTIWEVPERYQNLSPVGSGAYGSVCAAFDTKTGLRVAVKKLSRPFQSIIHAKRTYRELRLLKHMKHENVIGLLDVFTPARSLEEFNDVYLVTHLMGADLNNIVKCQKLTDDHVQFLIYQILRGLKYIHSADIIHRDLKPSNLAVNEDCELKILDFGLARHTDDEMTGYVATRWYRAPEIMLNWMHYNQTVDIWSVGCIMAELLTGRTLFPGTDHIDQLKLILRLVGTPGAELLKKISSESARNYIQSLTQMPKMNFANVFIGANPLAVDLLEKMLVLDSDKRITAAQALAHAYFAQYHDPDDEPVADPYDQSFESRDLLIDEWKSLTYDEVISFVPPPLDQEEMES

[9] = target: T5, Mitogen-activated protein kinase kinase kinase 20; assay: Inhibition of ZAK Lys1 labeling site in human Huh-7 cell lysate at 1 uM by KiNativ Profiling analysis relative to control; type: subcellular
Target sequence in this assay (Q9NYL2 2-800 limits assumed): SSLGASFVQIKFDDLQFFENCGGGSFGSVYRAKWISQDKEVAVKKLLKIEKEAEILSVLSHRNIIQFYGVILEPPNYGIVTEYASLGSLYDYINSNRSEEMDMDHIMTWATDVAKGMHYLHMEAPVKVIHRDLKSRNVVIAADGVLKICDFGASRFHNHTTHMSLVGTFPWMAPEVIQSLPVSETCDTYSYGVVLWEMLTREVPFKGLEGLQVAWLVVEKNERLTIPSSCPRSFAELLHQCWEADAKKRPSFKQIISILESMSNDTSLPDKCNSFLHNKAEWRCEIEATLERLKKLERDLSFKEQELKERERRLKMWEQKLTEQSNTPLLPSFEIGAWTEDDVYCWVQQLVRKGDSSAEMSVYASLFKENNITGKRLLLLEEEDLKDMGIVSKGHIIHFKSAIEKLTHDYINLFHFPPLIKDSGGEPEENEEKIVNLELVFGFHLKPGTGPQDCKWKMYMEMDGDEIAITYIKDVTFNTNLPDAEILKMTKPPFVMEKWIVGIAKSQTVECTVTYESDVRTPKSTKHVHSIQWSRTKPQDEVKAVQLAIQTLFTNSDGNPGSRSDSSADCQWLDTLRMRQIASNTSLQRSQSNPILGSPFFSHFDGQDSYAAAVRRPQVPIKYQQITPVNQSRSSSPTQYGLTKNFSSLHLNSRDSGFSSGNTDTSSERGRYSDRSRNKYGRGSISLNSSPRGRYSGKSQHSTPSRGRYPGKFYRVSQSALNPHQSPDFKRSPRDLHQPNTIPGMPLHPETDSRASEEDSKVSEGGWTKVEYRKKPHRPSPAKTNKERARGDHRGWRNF

[10] = target: T6, Mitogen-activated protein kinase 14; assay: Inhibition of p38 alpha (unknown origin) by KiNativ Profiling analysis
[11] = target: T7, Tyrosine-protein kinase ABL1 (Homo sapiens, UniProt P00519); assay: Inhibition of ABL Lys1 labeling site in human Huh-7 cell lysate at 1 uM by KiNativ Profiling analysis relative to control; type: subcellular
T7 sequence (P00519 whole entry): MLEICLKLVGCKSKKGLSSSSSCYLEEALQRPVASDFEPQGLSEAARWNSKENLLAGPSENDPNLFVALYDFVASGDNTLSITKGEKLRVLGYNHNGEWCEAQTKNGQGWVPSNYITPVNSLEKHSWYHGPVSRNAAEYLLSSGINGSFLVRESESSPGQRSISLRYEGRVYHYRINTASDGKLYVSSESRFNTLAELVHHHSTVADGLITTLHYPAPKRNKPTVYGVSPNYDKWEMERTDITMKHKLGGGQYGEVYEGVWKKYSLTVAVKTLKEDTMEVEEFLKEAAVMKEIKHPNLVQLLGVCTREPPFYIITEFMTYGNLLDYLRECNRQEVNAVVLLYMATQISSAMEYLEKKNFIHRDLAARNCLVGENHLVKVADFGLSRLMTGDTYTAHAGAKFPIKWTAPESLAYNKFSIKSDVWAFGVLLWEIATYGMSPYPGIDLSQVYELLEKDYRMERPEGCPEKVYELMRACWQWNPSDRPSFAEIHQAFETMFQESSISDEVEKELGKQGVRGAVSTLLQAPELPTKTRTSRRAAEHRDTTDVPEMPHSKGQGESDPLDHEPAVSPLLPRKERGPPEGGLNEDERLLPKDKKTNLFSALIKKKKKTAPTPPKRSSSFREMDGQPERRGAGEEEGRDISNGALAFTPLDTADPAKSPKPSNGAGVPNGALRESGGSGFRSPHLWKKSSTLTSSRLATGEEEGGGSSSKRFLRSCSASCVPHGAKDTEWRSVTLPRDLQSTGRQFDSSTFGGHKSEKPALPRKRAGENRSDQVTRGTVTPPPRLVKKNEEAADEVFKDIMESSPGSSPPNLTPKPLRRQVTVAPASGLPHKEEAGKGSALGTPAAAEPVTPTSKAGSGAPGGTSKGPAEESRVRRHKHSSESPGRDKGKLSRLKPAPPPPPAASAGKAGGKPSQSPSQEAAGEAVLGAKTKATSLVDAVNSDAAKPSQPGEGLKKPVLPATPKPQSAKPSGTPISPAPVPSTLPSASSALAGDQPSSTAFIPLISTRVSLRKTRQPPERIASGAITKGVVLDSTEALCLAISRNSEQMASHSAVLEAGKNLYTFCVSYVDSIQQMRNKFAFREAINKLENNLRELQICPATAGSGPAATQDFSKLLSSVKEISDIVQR

[12] = target: T7, Tyrosine-protein kinase ABL1; assay: Inhibition of ABL ACT labeling site in human Huh-7 cell lysate at 1 uM by KiNativ Profiling analysis relative to control; type: subcellular
[13] = target: T8, Tyrosine-protein kinase CSK (Homo sapiens, UniProt P41240); assay: Inhibition of CSK ACT labeling site in human Huh-7 cell lysate at 1 uM by KiNativ Profiling analysis relative to control; type: subcellular
Target sequence in this assay (P41240 2-450 limits assumed): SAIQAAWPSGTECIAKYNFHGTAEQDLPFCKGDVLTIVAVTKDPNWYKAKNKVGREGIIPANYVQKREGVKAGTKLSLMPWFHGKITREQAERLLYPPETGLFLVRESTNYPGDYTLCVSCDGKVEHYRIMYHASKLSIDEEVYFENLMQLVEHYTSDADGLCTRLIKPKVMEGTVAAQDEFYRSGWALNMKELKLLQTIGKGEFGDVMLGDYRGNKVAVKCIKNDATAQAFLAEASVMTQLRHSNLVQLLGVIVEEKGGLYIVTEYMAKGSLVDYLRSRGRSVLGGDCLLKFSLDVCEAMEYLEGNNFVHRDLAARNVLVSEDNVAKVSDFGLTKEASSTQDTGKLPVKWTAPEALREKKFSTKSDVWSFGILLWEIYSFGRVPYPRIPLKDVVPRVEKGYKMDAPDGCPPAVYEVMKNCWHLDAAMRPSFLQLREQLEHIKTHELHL

[14] = target: T8, Tyrosine-protein kinase CSK; assay: Inhibition of CSK (unknown origin) ACT labeling site by KiNativ Profiling analysis
Target sequence in this assay (P41240 whole entry): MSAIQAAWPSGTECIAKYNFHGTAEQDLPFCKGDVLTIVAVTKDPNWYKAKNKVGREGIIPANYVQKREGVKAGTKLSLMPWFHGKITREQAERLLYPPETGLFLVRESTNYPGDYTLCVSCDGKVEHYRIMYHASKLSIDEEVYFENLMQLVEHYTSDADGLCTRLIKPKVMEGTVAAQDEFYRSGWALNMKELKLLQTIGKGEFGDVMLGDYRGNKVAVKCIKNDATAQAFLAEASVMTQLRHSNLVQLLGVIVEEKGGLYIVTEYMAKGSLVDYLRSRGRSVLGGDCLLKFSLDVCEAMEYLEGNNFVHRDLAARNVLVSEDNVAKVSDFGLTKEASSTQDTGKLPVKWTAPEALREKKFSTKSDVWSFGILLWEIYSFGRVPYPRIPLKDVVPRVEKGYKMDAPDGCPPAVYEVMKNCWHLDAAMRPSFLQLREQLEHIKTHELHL

SMILES	inhibition (L929)	inhibition [1] [%]	IC50 [2] [µM]	IC50 [3] [µM]	inhibition [4] [%]	IC50 (BaF3 [5]) [µM]	IC50 [6] [µM]	IC50 (BaF3 [7]) [µM]	inhibition [8] [%]	inhibition [9] [%]	IC50 [10] [µM]	inhibition [11] [%]	inhibition [12] [%]	inhibition [13] [%]	IC50 [14] [µM]
Cc1cn(-c2cc(NC(=O)c3ccc(C)c(Oc4ccnc5[nH]ccc45)c3)cc(C(F)(F)F)c2)cn1	inactive	72	4.49	0.0301	-1.5	–	–	–	–	–	–	–	–	–	–
COc1c(CCc2cc(C(=O)Nc3cc(-n4cnc(C)c4)cc(C(F)(F)F)c3)ccc2C)cnc2[nH]ccc12	–	–	–	–	–	4.92	0.0982	0.01	98.8	95.6	0.00527	80.4	92.2	–	–
COc1c(/C=C/c2cc(C(=O)Nc3ccc(CN4CCC(N(C)C)C4)c(C(F)(F)F)c3)ccc2C)cnc2[nH]ccc12 (stereo not given)	–	–	–	–	–	5.47	–	0.01	85	–	0.14	47.5	66.6	75.6	0.025
C[S+]([O-])c1ccc(-c2nc(-c3ccc(F)cc3)c(-c3ccncc3)[nH]2)cc1 (stereo not given)	inactive	–	–	–	–	–	–	–	–	–	–	–	–	–	–
CCN1CCN(Cc2ccc(NC(=O)c3ccc(C)c(/C=C/c4cnc5[nH]ccc5c4OC)c3)cc2)CC1	–	–	–	–	–	7.71	–	0.01	–	–	–	> 80	96.3	–	–
Cc1ccc(C(=O)Nc2cc(N3CCN(C)CC3)cc(C(F)(F)F)c2)cc1Oc1ncnc2[nH]ccc12	–	73.6	0.465	0.177	29.3	–	–	–	–	–	–	–	–	–	–
CCN1CCN(Cc2ccc(C(=O)Nc3ccc(C)c(Oc4ccnc5[nH]ccc45)c3)cc2C(F)(F)F)CC1	inactive	–	–	–	–	–	–	–	88.4	–	0.0195	–	–	–	–
CCN1CCN(c2ccc(NC(=O)c3ccc(C)c(CCc4cnc5[nH]ccc5c4OC)c3)cc2C(F)(F)F)CC1	–	–	–	–	–	9.74	–	0.181	–	–	–	75.2	80.7	–	–
CCN1CCN(Cc2ccc(NC(=O)c3cccc(CCc4cnc5[nH]ccc5c4OC)c3)cc2C(F)(F)F)CC1	–	–	–	–	–	> 10	0.301	0.387	–	78	–	83	66.4	–	–
CCN1CCN(Cc2ccc(NC(=O)c3ccc(C)c(Oc4ccnc(C(=O)NC)c4)c3)cc2C(F)(F)F)CC1	–	–	–	–	–	–	0.447	–	93.1	82.7	0.0696	–	–	–	–
CCN1CCN(Cc2ccc(NC(=O)c3cccc(Oc4ccnc5[nH]ccc45)c3)cc2C(F)(F)F)CC1	–	> 80	0.119	0.0238	75.6	7.44	–	0.01	85.8	–	0.0359	–	> 96	–	–
CCN1CCN(Cc2ccc(C(=O)Nc3cccc(CCc4cnc5[nH]ccc5c4OC)c3)cc2C(F)(F)F)CC1	–	–	–	–	–	> 10	0.179	0.016	95.9	78.4	0.555	> 80	90.3	–	–
CNC(=O)c1ccc(C)c(-n2c(C)cc(OCc3ccc(F)cc3F)c(Br)c2=O)c1	inactive	–	–	–	–	–	–	–	–	–	–	–	–	–	–
CCN1CCN(Cc2ccc(NC(=O)c3ccc(C)c(Oc4ccnc(NC)n4)c3)cc2C(F)(F)F)CC1	–	> 85	0.165	0.0265	77.7	> 10	0.546	0.085	95.4	89.6	0.0458	–	74.6	–	–
COc1c(/C=C/c2cc(C(=O)Nc3ccc(OC4CCN(C)CC4)c(C(F)(F)F)c3)ccc2C)cnc2[nH]ccc12	–	–	–	–	–	7.57	–	0.01	90.5	–	0.0636	> 85	94.5	–	–
CCN1CCN(Cc2ccc(NC(=O)c3ccc(C)c(OCc4cnc5[nH]ccc5c4OC)c3)cc2C(F)(F)F)CC1	–	89.4	0.15	0.0494	59.6	8.28	–	0.039	97.3	–	0.659	> 80	96	84	0.059
COc1c(/C=C/c2cc(C(=O)Nc3cccc(C(C)(C)C#N)c3)ccc2C)cnc2[nH]ccc12	–	–	–	–	–	3.3	0.103	0.01	–	95.8	–	71.5	62.2	75.7	0.0251
CCN1CCN(Cc2ccc(NC(=O)c3ccc(OC)c(Oc4ncnc5[nH]ccc45)c3)cc2C(F)(F)F)CC1	–	–	0.292	0.296	–	–	–	–	–	–	–	–	–	–	–
CCN1CCN(Cc2ccc(NC(=O)c3cccc(/C=C/c4cnc5[nH]ccc5c4OC)c3)cc2C(F)(F)F)CC1	–	–	–	–	–	7.1	0.396	0.01	–	75.3	–	82	89.6	–	–
